Measured values from ChEMBL document CHEMBL1125186, “GABA-uptake inhibitors: construction of a general pharmacophore model and successful prediction of a new representative” (J Med Chem, 1991).

Legend:
[1] = species: Rattus norvegicus; assay: Concentration required for 50% inhibition of GABA uptake in rat brain; type: functional
Method in brief: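 Rat corpus striatum synaptosomes from a 0.32 M sucrose homogenate: 1000g spin, then 20000g pellet, both at 4 °C. Synaptosomes (1 mg protein) incubated 2 min at 37 °C in pH 7.4 Krebs-Ringer phosphate with 0.15 M NaCl, [3H]GABA (25–40 Ci/mmol) and test compound up to 10⁻⁴ M. Stopped by dilution with NaCl-free medium, centrifuged; pellet radioactivity counted. IC50 derived from the concentration range.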

[2] = Dissociation constant was measured by potentiometric titrations; type: physicochemical
Method in brief: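 pKa determined by potentiometric titration; values are means of at least two determinations.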

[3] = Delta logPoct-cyc; type: ADME; settings: octanol/water
Method in brief: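 ΔP taken as log Poct minus log Pcyc. Both come from shake-flask partitioning at room temperature against 0.15 M phosphate buffer pH 7.4, with the aqueous phase read spectrophotometrically.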

[4] = I/U is the ratio of zwitterionic (I) to that of unionized […]; type: ADME
Method in brief: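 Ratio of zwitterionic (I) to un-ionized (U) species calculated by the Wegscheider method.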

[5] = Dissociation constant was measured as pKa1 by potentiometric titrations
[6] = Partition coefficient (logP) (cyclohexane); type: physicochemical; settings: cyclohexane/phosphate buffer pH 7.4
Method in brief: (§1)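 Conventional shake-flask partitioning at room temperature, 1-octanol or cyclohexane against 0.15 M phosphate buffer pH 7.4. Compound in the aqueous phase quantified spectrophotometrically. Means of at least two determinations.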

[7] = Partition coefficient (logP); type: physicochemical; settings: octanol/water; method in brief: as §1
[8] = Concentration required for 50% inhibition of GABA uptake in rat brain

Question: Which IC50 [1] does the source give for `CN1CC(C(=O)O)=CCC1CCCCc1ccccc1` (configuration not stated) here?
Answer: > 100 µM

Question: Which IC50 [1] does the source give for `O=C(O)C1=CCC(CCCCc2ccccc2)NC1` (configuration not stated) here?
Answer: > 100 µM

Question: For `O=C(O)C1=CCC(CCc2ccccc2)NC1` (configuration not stated), which IC50 [1] is on record?
Answer: 100 µM

Question: Which IC50 [1] does the source give for `CCOC(=O)C1=CCC(CCC(c2ccccc2)c2ccccc2)NC1` (configuration not stated) here?
Answer: 37 µM

Question: What does the source list for `Cl.O=C(O)C1=CCC(CCC(c2ccccc2)c2ccccc2)NC1` (configuration not stated)?
Answer: pKa2 [2]: 9.25; delta logP [3]: 2.71; Ratio [4]: 7000; pKa [5]: 3.79; logP [6]: -2; IC50 [1]: 0.1 µM; logP [7]: 0.71

Question: Which IC50 [1] does the source give for `CCCC1CC=C(C(=O)O)CN1` (configuration not stated) here?
Answer: > 100 µM

Question: Which IC50 [1] does the source give for `CCC1CC=C(C(=O)O)CN1` (configuration not stated) here?
Answer: > 100 µM

Question: With `CCOC(=O)C1=CCC(CC)NC1` (configuration not stated) as the compound, how does the IC50 [1] read?
Answer: > 100 µM

Question: With `CC1CC=C(C(=O)O)CN1` (configuration not stated) as the compound, how does the IC50 [1] read?
Answer: 40 µM

Question: For `CCCC1CC=C(C(=O)OCC)CN1` (configuration not stated), which IC50 [1] is on record?
Answer: > 100 µM

Question: For `O=C(O)C1CCCN(CCC=C(c2ccccc2)c2ccccc2)C1` (configuration not stated), which pKa2 [2] is on record?
Answer: 9.23

Question: What about the “delta logP” value [3] of the same compound?
Answer: 1.43

Question: And the Ratio [4]?
Answer: 6000

Question: What about the logP [6] of the same compound?
Answer: -0.43

Question: And the logP [7]?
Answer: 0.99

Question: And the pKa [8]?
Answer: 3.57
